According to ChEMBL document CHEMBL4152260, “Design, synthesis and biological evaluation of novel quinazoline-2,4-diones conjugated with different amino acids as potential chitin synthase inhibitors” (Eur J Med Chem, 2018):
Converted amounts (≈) assume the structure as drawn.

Legend:
Saccharomyces cerevisiae = experiment: Inhibition of yeast chitin synthase at 300 ug/ml using UDP-GlcNAc as substrate measured after 1 hr relative to control
Outline: (§1)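 Membrane CHS from S. cerevisiae CGMCC2.145 (YPAD, 30 °C, 48 h; sonication; 55000 g pellet in Tris/33% glycerol). Wells coated with WGA and blocked with BSA. Reaction in pH 6.8 Tris-maleate with 40 mM GlcNAc, 2 mM UDP-GlcNAc, 37 °C, 1 h. Product detected with WGA-HRP and TMB/H2O2, A450. Test solutions 300–18.75 μg/mL. Inhibition = (B0−Bn)/(B0−OD0); IC50 from log c plot.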

Aspergillus flavus [1] = experiment: Antifungal activity against Aspergillus flavus ATCC 16870 measured after 24 hrs; assay type: functional; conditions: ATCC 16870, 24 h
Cryptococcus neoformans [2] = experiment: Antifungal activity against Cryptococcus neoformans ATCC 32719 measured after 24 hrs; assay type: functional; conditions: ATCC 32719, 24 h
Aspergillus fumigatus [3] = experiment: Antifungal activity against Aspergillus fumigatus GIMCC 3.19 measured after 24 hrs; assay type: functional; conditions: GIMCC 3.19, 24 h
Candida albicans [4] = experiment: Antifungal activity against Candida albicans ATCC 76615 measured after 24 hrs; assay type: functional; conditions: ATCC 76615, 24 h
[5] = Inhibition of yeast chitin synthase using UDP-GlcNAc as substrate measured after 1 hr; design: species or system Saccharomyces cerevisiae; outline: as §1
Aspergillus fumigatus [6] = experiment: Antifungal activity against Aspergillus fumigatus GIMCC 3.19 measured after 48 hrs by two-dimensional broth microdilution checkboard method; assay type: functional; conditions: GIMCC 3.19, 48 h
Outline: (§2)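 MICs of each agent alone re-determined in the checkerboard run. Two-dimensional broth microdilution per CLSI M27-A3, 35 °C for 48 h, each test performed twice (duplicate).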

Candida albicans [7] = experiment: Antifungal activity against Candida albicans ATCC 76615 measured after 48 hrs by two-dimensional broth microdilution checkboard method; assay type: functional; conditions: ATCC 76615, 48 h; outline: as §2
Cryptococcus neoformans [8] = experiment: Antifungal activity against Cryptococcus neoformans ATCC 32719 measured after 48 hrs by two-dimensional broth microdilution checkboard method; assay type: functional; conditions: ATCC 32719, 48 h; outline: as §2
Aspergillus flavus [9] = experiment: Antifungal activity against Aspergillus flavus ATCC 16870 measured after 48 hrs by two-dimensional broth microdilution checkboard method; assay type: functional; conditions: ATCC 16870, 48 h; outline: as §2
Aspergillus flavus [10] = experiment: Synergistic antifungal activity against Aspergillus flavus ATCC 16870 measured after 48 hrs in presence of fluconazole by two-dimensional broth microdilution checkboard method; assay type: functional; conditions: ATCC 16870, 48 h
Outline: (§3)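 Two-dimensional broth microdilution checkerboard combining test agent with fluconazole per CLSI M27-A3, 35 °C for 48 h, duplicate runs. Combination MICs read. FIC index = MIC_A(comb)/MIC_A(alone) + MIC_B(comb)/MIC_B(alone). Interaction classed synergistic ≤0.5, indifferent >0.5–4, antagonistic >4.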

Candida albicans [11] = experiment: Synergistic antifungal activity against Candida albicans ATCC 76615 assessed as FIC index measured after 48 hrs in presence of fluconazole by two-dimensional broth microdilution checkboard method; assay type: functional; outline: as §3
Aspergillus fumigatus [12] = experiment: Synergistic antifungal activity against Aspergillus fumigatus GIMCC 3.19 assessed as fluconazole MIC mesured after 48 hrs by two-dimensional broth microdilution checkboard method; assay type: functional; conditions: GIMCC 3.19, 48 h; outline: as §3
Cryptococcus neoformans [13] = experiment: Synergistic antifungal activity against Cryptococcus neoformans ATCC 32719 measured after 48 hrs in presence of fluconazole by two-dimensional broth microdilution checkboard method; assay type: functional; conditions: ATCC 32719, 48 h; outline: as §3
Cryptococcus neoformans [14] = experiment: Synergistic antifungal activity against Cryptococcus neoformans ATCC 32719 assessed as fluconazole MIC mesured after 48 hrs by two-dimensional broth microdilution checkboard method; assay type: functional; conditions: ATCC 32719, 48 h; outline: as §3
Aspergillus flavus [15] = experiment: Synergistic antifungal activity against Aspergillus flavus ATCC 16870 assessed as fluconazole MIC mesured after 48 hrs by two-dimensional broth microdilution checkboard method; assay type: functional; conditions: ATCC 16870, 48 h; outline: as §3
Candida albicans [16] = experiment: Synergistic antifungal activity against Candida albicans ATCC 76615 measured after 48 hrs in presence of fluconazole by two-dimensional broth microdilution checkboard method; assay type: functional; conditions: ATCC 76615, 48 h; outline: as §3
Aspergillus flavus [17] = experiment: Synergistic antifungal activity against Aspergillus flavus ATCC 16870 assessed as FIC index measured after 48 hrs in presence of fluconazole by two-dimensional broth microdilution checkboard method; assay type: functional; outline: as §3
Aspergillus fumigatus [18] = experiment: Synergistic antifungal activity against Aspergillus fumigatus GIMCC 3.19 measured after 48 hrs in presence of fluconazole by two-dimensional broth microdilution checkboard method; assay type: functional; conditions: GIMCC 3.19, 48 h; outline: as §3
Candida albicans [19] = experiment: Synergistic antifungal activity against Candida albicans ATCC 76615 assessed as fluconazole MIC mesured after 48 hrs by two-dimensional broth microdilution checkboard method; assay type: functional; conditions: ATCC 76615, 48 h; outline: as §3
Aspergillus fumigatus [20] = experiment: Synergistic antifungal activity against Aspergillus fumigatus GIMCC 3.19 assessed as FIC index measured after 48 hrs in presence of fluconazole by two-dimensional broth microdilution checkboard method; assay type: functional; outline: as §3
Cryptococcus neoformans [21] = experiment: Synergistic antifungal activity against Cryptococcus neoformans ATCC 32719 assessed as FIC index measured after 48 hrs in presence of fluconazole by two-dimensional broth microdilution checkboard method; assay type: functional; outline: as §3

SMILES	inhibition (Saccharomyces cerevisiae) [%]	MIC (Aspergillus flavus [1]) [µM]	MIC (Cryptococcus neoformans [2]) [µM]	MIC (Aspergillus fumigatus [3]) [µM]	MIC (Candida albicans [4]) [µM]	further results
CC(C)C[C@H](NC(=O)Cn1c(=O)c2ccccc2n(C)c1=O)C(=O)O	52.8	> 1470	> 1470	730 (≈ 254 µg/mL)	> 1470	–
CSCC[C@H](NC(=O)Cn1c(=O)c2ccccc2n(C)c1=O)C(=O)O	43.1	> 1400	700 (≈ 256 µg/mL)	1400 (≈ 512 µg/mL)	> 1400	–
Cn1c(=O)n(CC(=O)NCCCC(=O)O)c(=O)c2ccccc21	68.2	1600 (≈ 511 µg/mL)	800 (≈ 255 µg/mL)	800 (≈ 255 µg/mL)	1600 (≈ 511 µg/mL)	IC50 [5]: 300 µM
CC(C)[C@H](NC(=O)Cn1c(=O)c2ccccc2n(C)c1=O)C(=O)O	18.5	> 1530	760 (≈ 253 µg/mL)	760 (≈ 253 µg/mL)	> 1530	–
Cn1c(=O)n(CC(=O)N[C@@H](Cc2cnc[nH]2)C(=O)O)c(=O)c2ccccc21	61.5	> 1370	680 (≈ 253 µg/mL)	1370 (≈ 509 µg/mL)	> 1370	IC50 [5]: 300 µM
OC(Cn1cncn1)(Cn1cncn1)c1ccc(F)cc1F [FLUCONAZOLE]	–	100 (≈ 30.6 µg/mL)	100 (≈ 30.6 µg/mL)	50 (≈ 15.3 µg/mL)	200 (≈ 61.3 µg/mL)	MIC (Aspergillus fumigatus [6]): 209 µM (≈ 64 µg/mL); MIC (Candida albicans [7]): 104 µM (≈ 31.9 µg/mL); MIC (Cryptococcus neoformans [8]): 104 µM (≈ 31.9 µg/mL); MIC (Aspergillus flavus [9]): 104 µM (≈ 31.9 µg/mL)
Cn1c(=O)n(CC(=O)NCCC(=O)O)c(=O)c2ccccc21	47.5	1670 (≈ 510 µg/mL)	830 (≈ 253 µg/mL)	830 (≈ 253 µg/mL)	1670 (≈ 510 µg/mL)	–
Cn1c(=O)n(CC(=O)NC(Cc2ccc(OC(=O)Cn3c(=O)c4ccccc4n(C)c3=O)cc2)C(=O)O)c(=O)c2ccccc21 (centres undefined)	65.3	410 (≈ 252 µg/mL)	410 (≈ 252 µg/mL)	410 (≈ 252 µg/mL)	830 (≈ 509 µg/mL)	MIC (Aspergillus fumigatus [6]): 834 µM (≈ 512 µg/mL); MIC (Aspergillus flavus [10]): 209 µM; fractional inhibitory concentration index (FICI) (Candida albicans [11]): 1.125; MIC (Aspergillus fumigatus [12]): 52 µM; MIC (Cryptococcus neoformans [13]): 26 µM; MIC (Cryptococcus neoformans [14]): 52 µM; IC50 [5]: 166 µM; MIC (Aspergillus flavus [15]): 26 µM; MIC (Candida albicans [7]): 417 µM (≈ 256 µg/mL); MIC (Candida albicans [16]): 417 µM; fractional inhibitory concentration index (FICI) (Aspergillus flavus [17]): 0.625; MIC (Aspergillus fumigatus [18]): 209 µM; MIC (Candida albicans [19]): 13 µM; MIC (Cryptococcus neoformans [8]): 417 µM (≈ 256 µg/mL); MIC (Aspergillus flavus [9]): 417 µM (≈ 256 µg/mL); fractional inhibitory concentration index (FICI) (Aspergillus fumigatus [20]): 0.3125; fractional inhibitory concentration index (FICI) (Cryptococcus neoformans [21]): 0.5625
Cn1c(=O)n(CC(=O)N[C@@H](Cc2ccccc2)C(=O)O)c(=O)c2ccccc21	50.5	> 1340	> 1340	> 1340	> 1340	–
CCC(NC(=O)Cn1c(=O)c2ccccc2n(C)c1=O)C(=O)O (centres undefined)	13.2	1600 (≈ 511 µg/mL)	800 (≈ 255 µg/mL)	800 (≈ 255 µg/mL)	> 1600	–
C[C@@H](NC(=O)Cn1c(=O)c2ccccc2n(C)c1=O)C(=O)O	47.8	830 (≈ 253 µg/mL)	830 (≈ 253 µg/mL)	830 (≈ 253 µg/mL)	1670 (≈ 510 µg/mL)	–
Cn1c(=O)n(CC(=O)N[C@@H](Cc2c[nH]c3ccccc23)C(=O)O)c(=O)c2ccccc21	43.8	600 (≈ 252 µg/mL)	600 (≈ 252 µg/mL)	> 1210	> 1210	–
Cn1c(=O)n(CC(=O)N2CCC[C@H]2C(=O)O)c(=O)c2ccccc21	75.5	1540 (≈ 510 µg/mL)	770 (≈ 255 µg/mL)	770 (≈ 255 µg/mL)	> 1540	MIC (Aspergillus fumigatus [6]): 1540 µM (≈ 512 µg/mL); MIC (Aspergillus flavus [10]): 193 µM; fractional inhibitory concentration index (FICI) (Candida albicans [11]): 0.625; MIC (Aspergillus fumigatus [12]): 13 µM; MIC (Cryptococcus neoformans [13]): 386 µM; MIC (Cryptococcus neoformans [14]): 104 µM; IC50 [5]: 180 µM; MIC (Aspergillus flavus [15]): 7 µM; MIC (Candida albicans [7]): 773 µM (≈ 256 µg/mL); MIC (Candida albicans [16]): 386 µM; fractional inhibitory concentration index (FICI) (Aspergillus flavus [17]): 0.3125; MIC (Aspergillus fumigatus [18]): 1540 µM; MIC (Candida albicans [19]): 13 µM; MIC (Cryptococcus neoformans [8]): 773 µM (≈ 256 µg/mL); MIC (Aspergillus flavus [9]): 773 µM (≈ 256 µg/mL); fractional inhibitory concentration index (FICI) (Aspergillus fumigatus [20]): 1.0625; fractional inhibitory concentration index (FICI) (Cryptococcus neoformans [21]): 1.5
Cn1c(=O)n(CC(=O)N[C@@H](CO)C(=O)O)c(=O)c2ccccc21	56.2	1590 (≈ 511 µg/mL)	> 1590	790 (≈ 254 µg/mL)	> 1590	–
Cn1c(=O)n(CC(=O)NCC(=O)O)c(=O)c2ccccc21	22.6	870 (≈ 253 µg/mL)	870 (≈ 253 µg/mL)	> 1750	> 1750	–
